Compound activity from PubChem.
This is a sample that favours compounds with a hit; in the whole collection about 1.5% have one here.
CHT inh = inhibitors of human choline transporter CHT | CHT-expressing cells, membrane potential dye, choline response; stronger effect = lower value | B-score at 10 µM | 310,000 compounds, 0.86% hits;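 active means B-score over 3 SD under the library average, and starting fluorescence ratio not unusually high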;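 further: choline stimulus applied at its EC90 after an EC20 pre-addition; B-score computed on integrated fluorescence ratio after choline addition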
Target sequence (Q9GZV3 whole entry, looked up): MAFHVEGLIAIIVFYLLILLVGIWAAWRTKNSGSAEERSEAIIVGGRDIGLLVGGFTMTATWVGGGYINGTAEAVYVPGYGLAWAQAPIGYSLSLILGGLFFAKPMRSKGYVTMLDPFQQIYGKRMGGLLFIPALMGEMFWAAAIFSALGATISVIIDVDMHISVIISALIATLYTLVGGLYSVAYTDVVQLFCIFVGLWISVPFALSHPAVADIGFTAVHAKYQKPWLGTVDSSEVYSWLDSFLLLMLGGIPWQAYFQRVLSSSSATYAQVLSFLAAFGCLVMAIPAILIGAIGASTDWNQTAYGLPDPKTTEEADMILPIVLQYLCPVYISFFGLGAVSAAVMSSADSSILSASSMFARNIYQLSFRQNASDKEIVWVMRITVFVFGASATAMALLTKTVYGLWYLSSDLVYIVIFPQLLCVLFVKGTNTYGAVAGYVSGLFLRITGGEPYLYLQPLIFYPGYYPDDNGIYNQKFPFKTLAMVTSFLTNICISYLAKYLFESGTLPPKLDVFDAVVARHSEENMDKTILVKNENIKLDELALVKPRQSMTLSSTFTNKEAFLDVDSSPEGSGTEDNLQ
T cell HTS = modulators of CD8 T cell-vesicle binding, primary screen, mouse 2C CD8+ T cells, flow cytometry; 2C CD8+ T cell-vesicle binding; stronger effect = lower value; response (vesicle binding), % at 7 µM; 330,000 compounds, 0.068% hits; AID 2052, 2009;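 active means response, share of CD8 T cells binding vesicles, and their 90th percentile fluorescence all below set limits, cut at about 80% in these data, passing the limit was not always enough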;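 further: values below 100% mean blocked vesicle binding to the CD8+ T cells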
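Material: murine 2C transgenic CD8+ T lymphocytes / Also added: QL9-peptide-loaded Drosophila micro-vesicles bearing Ld, ICAM-1 and B7-1 / Schedule: binding step 1.5 h, 37 °C, antibody labelling 20 min, ice / Signal: flow cytometry, PE anti-B7-1 (FL2) versus Alexa647 anti-CD8 (FL8), PFA-fixed / Evaluation: percent CD8+ FL2 mean versus row control / Benchmarks: naked versus QL9-loaded vesicles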
VLA-4 inh = inhibition in human VLA-4 binding assay, primary screen, VLA-4 allosteric modulator project, MLPCN library, flow cytometry, VLA-4 expressing cells | Integrin alpha-4 (Homo sapiens), P13612 | ligand binding flow cytometry | inhibition, % (about 7 µM as worked out from the volumes in the protocol) | 330,000 compounds, 0.2% hits | AID 2557, 2010; in the data active means inhibition above about 50%
CHT allo act = CHT positive allosteric modulators, primary screen, cell-based, membrane potential dye, choline EC20. High affinity choline transporter 1 (Homo sapiens), Q9GZV3. CHT-expressing cells; stronger effect = higher value; LV-AA mutant CHT in HEK293 cells. B-score at 10 µM. 310,000 compounds, 0.49% hits;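 active means initial fluorescence not abnormally high and integrated response B-score, plate-corrected, over 3 SD above library mean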
CHT act confirm = CHT activators, confirmation, cell-based, membrane potential dye, duplicate. shares compounds with CHT allo act. CHT-expressing cells, membrane potential dye fluorescence (FDSS); % of choline EC20–EC90 response window; HEK293 expressing CHT LV-AA mutant; choline added at its EC20. activation, % at 10 µM. 2,500 compounds, 91% hits. AID 504833, 2011;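 active means primary screen active, with duplicate mean activation above negative control mean plus 3 SD, cut at about 11% in these data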
HEK293 MP dye = membrane potential response in parental HEK293 cells, counter-screen for CHT activator project, cell-based, membrane potential dye; shares compounds with CHT allo act; membrane potential dye fluorescence (FDSS); measured after EC20 choline addition; ratio readout change at 10 µM, hits read low; 2,500 compounds, 62% hits; AID 623908, 2012;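 active means duplicate-averaged ratio beyond 3 SD from buffer wells, up or down, though filed actives are nearly all decreases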
* = called active by the depositor.

For O=c1oc2ccccc2cc1-c1cn2cccnc2n1 the results were CHT inh inactive, T cell HTS 155.0, VLA-4 inh -4.4, CHT allo act inactive, CHT act confirm 20.3* and HEK293 MP dye -32.8*.
For Cn1c(SCC(=O)Nc2nccs2)nnc1-c1ccncc1 the results were CHT inh inactive, T cell HTS 170.2, VLA-4 inh 11.7 and CHT allo act inactive.
For Cn1c(=O)c2c(ncn2CCCC(=N)N2CCOCC2)n(C)c1=O the results were CHT inh inactive, T cell HTS 410.1, VLA-4 inh 17.7, CHT allo act 10.5*, CHT act confirm 78.3* and HEK293 MP dye -72.4*.
Screening CC(NC(=O)Cn1cccc1C(=O)c1ccccc1)c1ccccc1 (centres undefined) returned CHT inh inactive, T cell HTS 205.8, VLA-4 inh -0.5 and CHT allo act inactive.
Screening O=C(c1cccc(C(F)(F)F)c1)C1CCCN(Cc2cccn2-c2ccccn2)C1 (centres undefined) returned CHT inh inactive, T cell HTS 251.7, VLA-4 inh 23.4, CHT allo act 12.1*, CHT act confirm -5.3 and HEK293 MP dye inactive.
Screening O=C(CN1C(=O)CSc2ncccc21)Nc1cccc(Cl)c1 returned CHT inh inactive, T cell HTS inactive, VLA-4 inh -23.9 and CHT allo act inactive.
For C=CCN1CCN(C(c2cc(OC)ccc2OC)c2nnnn2CC2CCCO2)CC1 (centres undefined) the results were CHT inh inactive, T cell HTS 271.3, VLA-4 inh -5.7, CHT allo act 6.31*, CHT act confirm 15.8* and HEK293 MP dye inactive.
`CCOc1ccccc1CN1CCNC(=O)C1CC(=O)NCc1nc(C)cs1` (centres undefined) gave CHT inh inactive, T cell HTS 305.4, VLA-4 inh 9.5 and CHT allo act inactive.
For Cc1cc(C)n2nc(C(=O)N/N=C/c3cn(C)nc3C)nc2n1 the results were CHT inh inactive, T cell HTS 236.0, VLA-4 inh 22.9, CHT allo act inactive, CHT act confirm 48.4* and HEK293 MP dye -30.2*.
Screening O=C(NC1CCCCC1)C1CC(=O)N(CCc2ccc(F)cc2)C1 (centres undefined) returned CHT inh inactive, T cell HTS 416.9, VLA-4 inh -13.3 and CHT allo act inactive.
`O=[N+]([O-])c1ccc(C[n+]2cccc(O)c2)cc1` gave CHT inh inactive, T cell HTS 295.4, VLA-4 inh 5.3 and CHT allo act inactive.
c1ccc(-c2cn(-c3ccccc3)c3[n+]2CCS3)cc1 was read as CHT inh inactive, T cell HTS 183.4, VLA-4 inh -0.9, CHT allo act 6.76*, CHT act confirm 55.6* and HEK293 MP dye -34*.
For O=C(COc1ccccc1)NCC(c1ccco1)N1CCN(c2ccc(F)cc2)CC1 (centres undefined) the results were CHT inh inactive, T cell HTS 180.3, VLA-4 inh 2.0, CHT allo act inactive, CHT act confirm 12.6* and HEK293 MP dye inactive.
Screening Fc1ccc(C(CCNCc2ccccn2)c2ccc(Cl)cc2)cc1 (centres undefined) returned CHT inh inactive, T cell HTS 194.8, VLA-4 inh 2.6, CHT allo act inactive, CHT act confirm 16.4* and HEK293 MP dye inactive.
Screening O=c1c2ccccc2n(CC(O)CN2CCOCC2)c2ccccc12 (centres undefined) returned CHT inh inactive, T cell HTS 203.8, VLA-4 inh 5.8, CHT allo act inactive, CHT act confirm 11.0* and HEK293 MP dye inactive.
`CC(=O)c1ccc(N2C(=NC(=O)CCC3CCCC3)SC3CS(=O)(=O)CC32)cc1` (centres undefined) gave CHT inh inactive, T cell HTS 440.8, VLA-4 inh 10.8 and CHT allo act inactive.
`CCn1cc(C(=O)OCC(=O)NCc2ccc3c(c2)OCO3)c(=O)c2ccc(C)nc21` gave CHT inh inactive, T cell HTS 427.4, VLA-4 inh 8.6, CHT allo act 10.2*, CHT act confirm 60.5* and HEK293 MP dye -56.2*.
